Assay results: ChEMBL document CHEMBL4038346, “Effect of Nitrogen Atom Substitution in A3 Adenosine Receptor Binding: N-(4,6-Diarylpyridin-2-yl)acetamides as Potent and Selective Antagonists” (J Med Chem, 2017)
Active and inactive are the calls of the source. The calls are words filed in the database; no cut-off is given here.

Experiments:
Adenosine receptor A2a [1] = target: T1, Adenosine receptor A2a (Homo sapiens, UniProt P29274); assay: Displacement of [3H]ZM241385 from human adenosine A2A receptor expressed in human HeLa cell membranes at 1 uM after 30 mins relative to control
T1 sequence (P29274 whole entry): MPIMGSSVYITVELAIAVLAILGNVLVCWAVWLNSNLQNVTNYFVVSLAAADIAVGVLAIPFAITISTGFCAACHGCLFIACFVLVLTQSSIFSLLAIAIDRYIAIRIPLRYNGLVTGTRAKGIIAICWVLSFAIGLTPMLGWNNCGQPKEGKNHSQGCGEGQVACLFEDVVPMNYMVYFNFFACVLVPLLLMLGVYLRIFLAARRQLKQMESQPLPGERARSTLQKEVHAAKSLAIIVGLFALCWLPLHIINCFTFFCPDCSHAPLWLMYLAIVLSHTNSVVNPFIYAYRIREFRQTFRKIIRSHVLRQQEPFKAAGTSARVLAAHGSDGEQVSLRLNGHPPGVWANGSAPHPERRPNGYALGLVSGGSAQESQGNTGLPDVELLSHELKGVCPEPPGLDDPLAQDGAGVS

Adenosine receptor A3 = target: T2, Adenosine receptor A3 (Homo sapiens, UniProt P0DMS8); assay: (§1) Displacement of [3H]NECA from human adenosine A3 receptor expressed in human HeLa cell membranes after 180 mins
T2 sequence (P0DMS8 whole entry): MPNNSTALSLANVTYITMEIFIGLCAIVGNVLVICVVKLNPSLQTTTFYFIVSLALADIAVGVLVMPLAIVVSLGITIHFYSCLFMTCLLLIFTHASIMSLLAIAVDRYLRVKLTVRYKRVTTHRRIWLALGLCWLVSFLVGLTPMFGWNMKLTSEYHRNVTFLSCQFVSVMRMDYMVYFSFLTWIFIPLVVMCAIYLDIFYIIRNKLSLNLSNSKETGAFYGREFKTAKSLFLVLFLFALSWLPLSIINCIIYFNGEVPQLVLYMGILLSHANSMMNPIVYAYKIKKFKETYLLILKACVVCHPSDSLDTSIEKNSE

[2] = target: T3, Adenosine receptor A1 (Homo sapiens) (UniProt P30542); assay: Displacement of [3H]DPCPX from human adenosine A1 receptor expressed in CHO cell membranes at 1 uM after 60 mins relative to control
T3 sequence (whole entry): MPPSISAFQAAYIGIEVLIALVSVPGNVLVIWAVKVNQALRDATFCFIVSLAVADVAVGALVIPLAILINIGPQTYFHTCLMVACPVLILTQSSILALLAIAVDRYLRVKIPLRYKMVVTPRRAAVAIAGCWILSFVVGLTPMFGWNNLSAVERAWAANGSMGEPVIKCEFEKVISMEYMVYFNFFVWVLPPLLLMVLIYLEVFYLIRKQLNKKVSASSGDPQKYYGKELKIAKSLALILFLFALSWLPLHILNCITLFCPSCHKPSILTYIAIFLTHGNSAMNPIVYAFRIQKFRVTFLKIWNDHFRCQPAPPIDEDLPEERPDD

[3] = target: T4, Adenosine receptor A2b (Homo sapiens) (UniProt P29275); assay: Displacement of [3H]DPCPX from human adenosine A2B receptor expressed in HEK293 cell membranes at 1 uM after 30 mins relative to control
T4 sequence (whole entry): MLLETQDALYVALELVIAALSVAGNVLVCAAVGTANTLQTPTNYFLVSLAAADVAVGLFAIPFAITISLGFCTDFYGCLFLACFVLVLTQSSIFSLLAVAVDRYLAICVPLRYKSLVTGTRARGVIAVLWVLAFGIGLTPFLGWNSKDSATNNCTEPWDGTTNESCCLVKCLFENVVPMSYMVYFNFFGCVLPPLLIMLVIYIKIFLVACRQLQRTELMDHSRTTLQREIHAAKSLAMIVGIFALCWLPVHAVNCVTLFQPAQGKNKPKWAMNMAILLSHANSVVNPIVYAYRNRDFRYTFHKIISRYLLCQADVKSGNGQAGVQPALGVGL

[4] = target: T5, Adenosine receptor A3 (Homo sapiens) (UniProt P0DMS8); assay: as §1
T5 sequence (whole entry): T2 sequence (P0DMS8 whole entry)

Adenosine receptor A1 = target: T6, Adenosine receptor A1 (Homo sapiens, UniProt P30542); assay: Displacement of [3H]DPCPX from human adenosine A1 receptor expressed in CHO cell membranes after 60 mins
T6 sequence (P30542 whole entry): T3 sequence (whole entry)

Adenosine receptor A2a [5] = target: T1, Adenosine receptor A2a; assay: Displacement of [3H]ZM241385 from human adenosine A2A receptor expressed in human HeLa cell membranes after 30 mins
[6] = target: T5, Adenosine receptor A3 (Homo sapiens); assay: Antagonist activity at human adenosine A3 receptor expressed in CHO cells assessed as decrease in NECA-induced inhibition of forskolin-stimulated cAMP formation preincubated for 15 mins followed by NECA addition for 10 mins and subsequent forskolin challenge for 5 mins by enzyme immunoassay; assay type: functional, cell-based
Summary of the method: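 CHO-A3 cells seeded at 20 000/well in DMEM-F12 with 10% FCS and 1% L-glutamine, grown 24 h at 37 °C, 5% CO2. Washed, then preincubated 15 min at 37 °C in DMEM-F12/25 mM HEPES pH 7.4 with 30 μM rolipram plus antagonist.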

[7] = target: Adenosine receptors; A1 & A3 (Homo sapiens) (UniProt P30542+P0DMS8); assay: Selectivity ratio of Ki for human adenosine A1 receptor expressed in CHO cell membranes to Ki for human adenosine A3 receptor expressed in human HeLa cell membranes; assay type: cell-based
Adenosine receptor A2b = target: T7, Adenosine receptor A2b (Homo sapiens, UniProt P29275); assay: Displacement of [3H]DPCPX from human adenosine A2B receptor expressed in HEK293 cell membranes after 30 mins
T7 sequence (P29275 whole entry): T4 sequence (whole entry)

`CC(=O)Nc1cc(-c2ccc(C(C)=O)cc2)cc(-c2ccc(C(C)=O)cc2)n1` gave an inhibition (Adenosine receptor A2a [1]) of 4%.

Work on `COc1cc(OC)cc(-c2cc(NC(C)=O)nc(-c3cc(OC)cc(OC)c3)c2)c1` yielded an inhibition (Adenosine receptor A2a [1]) of 2%.

Work on `COc1ccccc1-c1cc(NC(C)=O)nc(-c2ccccc2OC)c1` yielded a Ki (Adenosine receptor A3) of 781 nM, an inhibition [2] of 8% and an inhibition (Adenosine receptor A2a [1]) of 1%. For the same compound, the inhibition [3] was 19%.

`COc1cc(-c2cc(NC(C)=O)nc(-c3cc(OC)c(OC)c(OC)c3)c2)cc(OC)c1OC` showed a Ki (Adenosine receptor A3) of 116 nM, an inhibition [2] of 8% and an inhibition (Adenosine receptor A2a [1]) of 15%. It also gave an inhibition [3] of 4%.

For `COc1ccccc1-c1cc(NC(C)=O)nc(-c2ccccc2OC)n1`, the inhibition [4] was “Active”.

With `COc1cccc(-c2cc(NC(C)=O)nc(-c3cccc(OC)c3)c2)c1` the Ki (Adenosine receptor A1) was 239 nM and the inhibition (Adenosine receptor A2a [1]) was 21%.

Compound `COc1ccc(-c2cc(NC(C)=O)nc(-c3ccc(OC)c(OC)c3)c2)cc1OC` has an inhibition (Adenosine receptor A2a [1]) of 1%.

With `CC(=O)Nc1cc(-c2ccc(OC(F)(F)F)cc2)cc(-c2ccc(OC(F)(F)F)cc2)n1` the inhibition (Adenosine receptor A2a [1]) was 1%.

Work on `COc1ccc(-c2cc(NC(C)=O)nc(-c3ccc(OC)cc3OC)c2)c(OC)c1` yielded an inhibition (Adenosine receptor A2a [1]) of 2%.

With `COc1cccc(-c2cc(NC(C)=O)nc(-c3cccc(OC)c3OC)c2)c1OC` the Ki (Adenosine receptor A2a [5]) was 353 nM.

`CC(=O)Nc1cc(-c2ccc(C)cc2)cc(-c2ccc(C)cc2)n1` gave an inhibition (Adenosine receptor A2a [1]) of 1%.

`COc1ccc(OC)c(-c2cc(NC(C)=O)nc(-c3cc(OC)ccc3OC)c2)c1` was tested, and the Ki (Adenosine receptor A3) was 35.2 nM, the inhibition [2] was 3% and the inhibition (Adenosine receptor A2a [1]) was 3%. It also gave an inhibition [3] of 1%.

`COc1ccc(-c2cc(NC(C)=O)nc(-c3ccc(OC)cc3)c2)cc1` was tested, and the inhibition (Adenosine receptor A2a [1]) was 15%.

For `COc1cccc(OC)c1-c1cc(NC(C)=O)nc(-c2c(OC)cccc2OC)c1`, the inhibition (Adenosine receptor A2a [1]) was 1%.

For `CC(=O)Nc1cc(-c2ccc3c(c2)OCO3)cc(-c2ccc3c(c2)OCO3)n1`, the Ki (Adenosine receptor A3) was 2.8 nM, the Kb [6] was 1.9 nM and the Ki (Adenosine receptor A1) was 91.1 nM. The Ratio Ki [7] was 30, the inhibition (Adenosine receptor A2a [1]) was 9% and the inhibition [3] was 27%.

In the case of `CSc1ccc(-c2cc(NC(C)=O)nc(-c3ccc(SC)cc3)c2)cc1`, the inhibition (Adenosine receptor A2a [1]) is reported as 2%.

In the case of `CC(=O)Nc1cc(-c2ccc(C(C)=O)cc2)nc(-c2ccc(C(C)=O)cc2)n1`, the inhibition [4] is reported as “Active”.

`CC(=O)Nc1cc(-c2ccccc2)cc(-c2ccccc2)n1` was tested, and the Ki (Adenosine receptor A3) was 98.5 nM, the Ki (Adenosine receptor A1) was 21.1 nM and the inhibition (Adenosine receptor A2a [1]) was 49%. For the same compound, the Ki (Adenosine receptor A2b) was 51.2 nM.
